Data taken from PMC3217903 (Biochemistry, 2011).

Legend:
[1] = IP6 binding to free PH domain, intrinsic tryptophan fluorescence titration; conditions: read-out: KD(IP6); free PH domain 0.5 μM, 25°C, binding buffer plus 10 mM DTT
Procedure, shortened: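 GST-fused PH domain (0.5 μM) titrated with IP6. Intrinsic Trp excitation 284 nm; emission 322 nm (GRP1) or 340 nm (PLCδ1). A parallel control with sodium phosphate at six times the IP6 concentration is subtracted after dilution correction. KD from nonlinear least-squares hyperbolic fit. Triplicate titrations, mean ±1 SD; reported constants average ≥3 independent fits.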

[2] = test system: NIH 3T3 cells; experiment: Live cell imaging of plasma membrane targeting of citrine-coupled PH domains; format: cell-based; conditions: serum-starved NIH 3T3 cells
Procedure, shortened: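 NIH 3T3 fibroblasts grown in DMEM with 10% FBS and transfected with Lipofectamine 2000 (4 μg DNA) with N-terminal citrine–PH fusions. Replated 24–48 h post-transfection, then serum-starved 6 h in DMEM with 0.2% BSA at 37°C. Imaged live by wide-field fluorescence microscopy in HEPES-buffered HBSS, pH 7.4, with 0.01% BSA.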

[3] = Stopped-flow association and dissociation kinetics, PM; format: binding
Procedure, shortened: (§1)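 Stopped-flow FRET in binding buffer plus 10 mM DTT, 25°C, on plasma-membrane-mimic vesicles. Association: 0.5 μM PH domain mixed with vesicles (300 μM total lipid, 3 μM accessible PIP); kon from the dominant fast phase of a double-exponential fit. Dissociation: preformed complex mixed with excess IP6 (PI(3,4,5)P3: 10 mM wild type, 20 mM mutants; PI(4,5)P2: 8 mM). KD = koff/kon; ≥3 runs averaged.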

[4] = as above; format: binding; remark: listed apart in the source
Procedure, shortened: as §1

[5] = Competitive displacement assay; format: binding; conditions: ratio of equilibrium KD values
Procedure, shortened: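 Human GRP1 PH (residues 255–392) or mouse PLCδ1 PH (12–142) GST fusions, made in E. coli BL21. Sonicated vesicles mimic the plasma membrane (PE/PC/PS/PI/SM/CH/dPE/PIPn, 27.5/10.5/21/4.5/4.5/25/5/2 mol%). Sample: 0.5 μM protein, 300 μM total lipid, 3 μM accessible PI(4,5)P2 or PI(3,4,5)P3, pH 7.4 HEPES/KCl buffer plus 10 mM DTT, 25°C. IP6 titrated while FRET decrease is monitored. Protein-free control subtracted. KD(PIPn) calculated from fitted KI(IP6)app and KD(IP6).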

Kd [1] | Kd ([3]; read-out: KD (koff/kon), PM(+)PI(4,5)P2, calculated from kinetic constants) | Kd ([4]; read-out: KD (koff/kon), PM(+)PI(3,4,5)P3, calculated from kinetic constants) | weaker binding of membrane-bound PI(4,5)P2 than PI(3,4,5)P3 [5] | Molecule | relocation from plasma membrane to cytoplasm on PI(4,5)P2 hydrolysis ([2]; 20 μM ionomycin, 2 mM extracellular Ca2+, three minute) | cellular distribution in resting cells ([2]; citrine fusion) | kon ([3]; PM(+)PI(4,5)P2, 25°C) | koff ([3]; PM(+)PI(4,5)P2, excess IP6, 25°C) | kon ([4]; PM(+)PI(3,4,5)P3, 25°C) | koff ([4]; PM(+)PI(3,4,5)P3, excess IP6, 25°C)
4 ± 1 µM | 0.081 ± 0.005 µM | – | – | PLCδ1: PH domain of mouse PLCδ1 (residues 12–142), PI(4,5)P2-specific control (protein, UniProt Q8R3B1 12-142, looked up, fragment, PH domain) GLQDDPDLQALLKGSQLLKVKSSSWRRERFYKLQEDCKTIWQESRKVMRSPESQLFSIEDIQEVRMGHRTEGLEKFARDIPEDRCFSIVFKDQRNTLDLIAPSPADVQHWVQGLRKIIDRSGSMDQRQKLQ | fully relocates | targeted to plasma membrane | 180 ± 10 ×10^6 M^−1 s^−1 | 15 ± 1 s⁻¹ | – | –
20 ± 3 µM | – | 0.055 ± 0.001 µM | over 200 fold | WT: native PH domain of human GRP1 (residues 255–392), GST-fusion purified; citrine fusion in cells (protein, UniProt O43739 255-392, looked up, fragment, PH domain GST or citrine fusion) GNDLTHTFFNPDREGWLLKLGGGRVKTWKRRWFILTDNCLYYFEYTTDKEPRGIIPLENLSIREVEDPRKPNCFELYNPSHKGQVIKACKTEADGRVVEGNHVVYRISAPSPEEKEEWMKSIKASISRDPFYDMLATR | – | – | – | – | 14 ± 1 ×10^6 M^−1 s^−1 | 0.79 ± 0.01 s⁻¹
